High-throughput results deposited in PubChem by several laboratories.
The list is not random: actives were taken first. Their share in the collection is about 1.9%.
MT1-MMP act inh: blockers of MT1-MMP proenzyme processing, primary screen, HT1080 RFP-PRO-GFP cells, GFP/RFP fluorescence; Matrix metalloproteinase-14 (Homo sapiens), P50281; GFP/RFP ratio change, % at 20 µM; 360,000 tested, 0.061% active; GFP/RFP ratio fluorescence, overnight; percent of plate control window, DMSO zero;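 active = GFP/RFP ratio change of at least 30% with cell ATP level not reduced by more than half and red fluorescence within 50% of control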
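Assay system: HT1080 RFP-PRO-GFP cells. Benchmarks: DMSO vehicle wells and RFP-L50D-GFP reporter cell wells. Times: overnight cell settling, then overnight compound exposure, 37 °C, 5% CO2. Compound: 20 µM single dose, 1% DMSO. Read-out basis: GFP/RFP fluorescence ratio.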
NR2E3 ag-1: inhibitors of NR2E3-RetCOR corepressor binding, primary screen, NR2E3 agonist project, biochemical, TR-FRET, GST-NR2E3, biotin-RetCOR | Photoreceptor-specific nuclear receptor (Homo sapiens), Q9Y5X4 | 1536-well | inhibition of corepressor binding, % at 4.78 µM | 320,000 tested, 0.12% active | AID 2300, 2010;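 active = percent inhibition above the cutoff of mean plus 3 SD of all tested compounds, set per screening campaign, cut at about 20% in these data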;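 note: 0% = DMSO wells and 100% = biotin wells as full block of FRET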
Target sequence (Q9Y5X4 whole entry, looked up): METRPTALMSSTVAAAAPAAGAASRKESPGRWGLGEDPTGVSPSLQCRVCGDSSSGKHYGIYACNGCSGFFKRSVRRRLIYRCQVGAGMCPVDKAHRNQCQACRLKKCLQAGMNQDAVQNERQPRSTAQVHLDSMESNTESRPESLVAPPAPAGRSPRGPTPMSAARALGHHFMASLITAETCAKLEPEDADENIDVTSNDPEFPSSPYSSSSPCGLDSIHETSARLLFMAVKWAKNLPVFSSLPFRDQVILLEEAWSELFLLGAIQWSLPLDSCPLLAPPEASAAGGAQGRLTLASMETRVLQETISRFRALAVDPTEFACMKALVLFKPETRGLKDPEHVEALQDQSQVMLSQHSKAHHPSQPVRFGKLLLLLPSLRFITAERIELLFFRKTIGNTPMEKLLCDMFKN
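Material – GST-tagged NR2E3 plus biotinylated RetCOR corepressor · Quantity – NR2E3 fusion 1.35 nM · Times – 5 h incubation at 4 °C · Medium – pH 7.5 Tris-based buffer · Technique – TR-FRET, Eu(K)-anti-GST donor, streptavidin-D2 acceptor, ex 340, em 617/671 nm · Benchmarks – high control biotin, low control 0.6% DMSO · Format – 1536-well plates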
NR1D1 modulator: modulators of Rev-erb alpha DNA binding, primary screen, biochemical, FITC-DNA, fluorescence polarization, uHTS | 370,000 tested, 0.79% active | activity, % at 10 µM | Rev-erbα–FITC-DNA binding, 90 min | Nuclear receptor subfamily 1 group D member 1 (Homo sapiens), P20393;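 active = activity above about 14%, limit read from the data; passing the limit was not always enough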;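 note: 0% = DMSO wells with 35 nM protein and 100% = DMSO wells with 750 nM protein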
PG9 binder: binders of HIV-1 gp120 antibody PG9, primary screen, biochemical, TR-FRET; AID 624416, 2012; 360,000 tested, 0.43% active; inhibition, % at 6.7 µM; HIV-1 gp120 / PG9 antibody interaction; TR-FRET gp120-PG9 antibody binding; in the data active = inhibition above about 8.5%
NR2E3 ag-2: NR2E3 agonists in two-hybrid cells, primary screen, cell-based, luminescence, CHO-S, Gal4-NCOR/VP16-NR2E3 | Photoreceptor-specific nuclear receptor (Homo sapiens), Q9Y5X4 | inhibition of corepressor binding, % at 3.98 µM | 360,000 tested, 0.35% active | luciferase | AID 602229, 2012;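 active = inhibition above the mean of all tested compounds plus 3 SD, cut at about 70% in these data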;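 note: 0% = DMSO with NR2E3 transfected cells and 100% = cells lacking NR2E3 construct; higher means lower luciferase signal from less NR2E3 corepressor binding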
SKN-1 block: suppressors of acrylamide-induced Pgst-4::GFP reporter in worms, primary screen, SKN-1 inhibitor project, whole organism, uHTS, GFP/RFP fluorescence ratio, strain VP596. C. elegans VP596 Pgst-4::GFP/RFP ratio, 24 h. inhibition, % at 21.8 µM. 360,000 tested, 0.49% active. AID 624304, 2012;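 active = interference check ratio from 0.5 to 1.5 plus GFP to RFP signal ratio inhibition reaching or exceeding a fixed threshold, cut at about 30% in these data, passing the limit was not always enough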
NR1D1 mod conf: modulators of Rev-erb alpha DNA binding, confirmation, biochemical, FITC-DNA, fluorescence polarization, single point | activation, % at 25 µM | 3,000 tested, 61% active | shares compounds with NR1D1 modulator | 90 min | AID 1259319, 2017;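 active = activation at or above a set limit, or at least 3 SD above the negative control mean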;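 note: 0% = 35 nM protein with DMSO and 100% = 750 nM protein high control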
RORg DNA counter: modulation of RORgamma DNA binding, dose response, counter-screen for Rev-erb alpha modulator project, biochemical, fluorescence polarization, FITC-DNA. shares compounds with NR1D1 modulator. purified RORgamma protein-FITC-DNA binding. IC50, µM. 910 tested, 8% active. AID 1259320, 2017;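 active = Compounds whose fitted half-maximal concentration for disrupting protein-DNA binding is below 10 micromolar; the record names Rev-erb in its text, so the target is in doubt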
* hit, by the source's call; i = inactive; / = no result given; ! = not confirmed by another sample.

SMILES | MT1-MMP act inh | NR2E3 ag-1 | NR1D1 modulator | PG9 binder | NR2E3 ag-2 | SKN-1 block | NR1D1 mod conf | others
CC(C)CNC(=O)c1cc2nc3c(c(C(F)(F)F)n2n1)CCc1ccccc1-3 | 3.4 | 2.3 | 23.3 | 1.2 | 5.6 | 1.2 | /
CC(=O)Nc1ccc(S(=O)(=O)Nc2ccc(Cl)nn2)cc1 | 0.5 | 4.1 | -4.7 | 0.0 | 13.6 | 7.7 | /
CC12CCC(=O)N1C(C(=O)Nc1cc(C(F)(F)F)ccc1N1CCCCC1)CS2 (stereo unspecified) | -2.4 | -0.2 | 15.4* | 1.6 | 20.4 | -19.0 | 13.8
CC(C)C[C@H]1COc2cc(Br)ccc2S(=O)(=O)N1Cc1ccc(Cl)cc1 | / | / | -6.1 | -0.3 | / | / | /
CC(C)C[C@H]1COc2cc(NCc3ccc(Cl)c(Cl)c3)ccc2S(=O)(=O)N1 | / | / | 16.9* | 5.8 | / | / | 6.3
O=C(Nc1ccc2nn(-c3ccccc3)nc2c1)c1ccc(Br)o1 | -1.6 | -10.8 | 36.6* | -11.1 | -38.4 | 6.8 | 26.0*
CCOC(=O)c1cc(-c2cc3ccccc3o2)nc2c1c(=O)[nH]c(=O)n2CCOC | 2.1 | -0.8 | 27.2* | -0.2 | 0.9 | 5.7 | 8.8
Cc1cccc(NC(=O)Nc2cnccn2)c1C | -1.4 | 2.7 | 17.7* | 0.9 | -9.9 | 15.3 | -2.2
CC1=C(C(=O)OC2CCCCCCC2)C(c2cc3c(cc2Br)OCO3)CC(=O)N1 (stereo unspecified) | -13.6 | -2.6 | 22.8* | 1.2 | 14.4 | -5.4 | 29.6*
Cc1cc(=O)oc2cc(OCC3CC(c4ccc(Cl)cc4)=NO3)ccc12 (stereo unspecified) | 5.0 | 6.0 | 79.6* | -1.0 | 23.4 | 16.4 | 71.6* | RORg DNA counter=i
Cc1cc(OCc2nc3ccccc3s2)ccc1N | -2.2 | -1.7 | -5.2 | 1.8 | -162.6 | 11.9 | /
Cc1cccc(-n2ncc3c2CCCC3NC(=O)c2cccs2)c1C (stereo unspecified) | 9.5 | / | -1.6 | -1.7 | 17.4 | 5.5 | /
N#Cc1ccc(Cn2ccc3ccc(-c4ccc5ccn(C(=O)C6CCCCC6)c5c4)cc32)cc1 | / | / | 36.1* | / | / | / | 18.3*
CCOC(=O)c1c(NC(=O)CSc2nc3cc(Cl)ccc3s2)sc(C(C)=O)c1C | / | 5.0 | 65.2* | -5.6 | / | / | 4.2
CCn1c(NCc2ccc(N(C)C)cc2)nc2ccccc21 | 1.1 | 3.1 | -3.3 | -5.7 | -0.5 | -1.8 | /
CCOC(=O)C1CSCCS(=O)(=O)N1Cc1ccc(Br)cc1 (stereo unspecified) | / | / | -1.0 | -0.8 | / | / | /
CCOc1ccc(-c2nnc3ccc(SCC(=O)Nc4nc5ccc(C)cc5s4)nn23)cc1 | -2.8 | 1.9 | 33.8* | 1.8 | -2.1 | 2.2 | 33.6* | RORg DNA counter=>40
O=C(Nc1ccccc1C(F)(F)F)OC1CCC12CCC(c1ccccc1)CC2 (stereo unspecified) | / | / | 4.1 | / | / | / | /
COc1ccc(CNC(=O)C[C@@H]2C[C@H]3c4cc(NC(=O)NC5CCCC5)ccc4O[C@H]3[C@H](CO)O2)cc1 | 1.0 | / | -3.2 | 0.4 | -8.0 | -11.1 | /
CC(=O)Nc1ccc(-c2nnc(SCC(=O)Nc3ccc4c(c3)oc3ccccc34)n2C)cc1 | -0.6 | 2.3 | -0.9 | 1.2 | -15.2 | 7.6 | /
COc1ccc(N2C(=O)c3[nH]nc(-c4ccccc4)c3C2c2ccc(Br)cc2)cc1 (stereo unspecified) | / | / | -3.6 | -0.9 | / | / | /
CCCCCCCCNS(=O)(=O)CC1NCc2ccc(C)cc21 (stereo unspecified) | / | / | 4.3 | / | / | / | /
CC(=O)CSc1nc2cc3c(cc2cc1C#N)OCCO3 | -105.0 | -0.2 | 20.2* | -6.7 | -131.2 | 10.0 | 19.7*
O=c1c(S(=O)(=O)c2ccc(Cl)cc2)cn(Cc2cccc(F)c2)c2ccc(F)cc12 | -7.2 | -2.7 | -4.4 | 1.9 | 30.2 | -17.0 | /
Cc1nc(SCC(=O)NCc2ccccc2)c2oc3ccccc3c2n1 | 6.6 | 2.0 | 43.9* | 4.0 | 11.9 | 3.8 | 188.7* | RORg DNA counter=>40
SMILES | MT1-MMP act inh | NR2E3 ag-1 | NR1D1 modulator | PG9 binder | NR2E3 ag-2 | SKN-1 block | NR1D1 mod conf | others
O=C(CSc1ncnc2c1oc1ccccc12)Nc1nccs1 | 1.8 | 0.3 | 31.6* | -4.2 | -3.9 | 5.5 | 25.1*
O=C1c2cc(S(=O)(=O)NCCO)ccc2-c2ccc(S(=O)(=O)NCCO)cc21 | -1.4 | 1.2 | -2.1 | -2.8 | -13.6 | -0.1 | /
CC(=O)NN1C(=O)/C(=C\c2ccc(O)cc2)SC1=S | -28.2 | -5.3 | 20.4* | -5.9 | 18.6 | 4.9 | 18.9*
C[C@H](O)[C@@H]1C(=O)N2CCc3c([nH]c4c(-c5ccccc5)cccc34)[C@@H]2C[C@@H]1N(C)C(=S)Nc1ccc(C#N)cc1 | / | / | 6.9 | -0.9 | / | / | /
COc1ccc(NC(=O)c2cccs2)cc1NC(=O)c1ccco1 | 11.5 | 4.1 | 4.9 | 0.7 | -14.7 | -1.9 | /
Cc1nc(N2CCOCC2)c2c(C)c(C(=O)Nc3ccc(F)cc3F)sc2n1 | / | 2.3 | -0.1 | -0.6 | 3.5 | -7.3 | /
CCCCCCSc1ccc(-c2nc3cc(C)ccn3c2NC2CCCCC2)cc1 | -0.2 | / | 19.9*! | 2.4 | -26.5 | 26.0 | -2.3
NS(=O)(=O)c1ccc(CCNc2nc3c(-c4cccc(F)c4)nnn3c3ccccc23)cc1 | -4.3 | 1.8 | 81.7* | -0.6 | 3.5 | -3.3 | 82.7* | RORg DNA counter=>40
O=C(c1cccc(S(=O)(=O)N2CCN(c3ccccc3)CC2)c1)N1CCCC(C(F)(F)F)C1 (stereo unspecified) | -6.9 | 0.2 | 2.4 | 1.8 | 5.3 | 2.4 | /
O=C(Nc1ccc(Br)cc1)c1ccc2ncsc2c1 | 1.0 | -3.2 | -2.1 | -0.9 | -235.6 | -0.8 | /
N#Cc1cc2cc3c(cc2nc1SCC(=O)OC1CCCCC1)OCO3 | -8.7 | 1.0 | 78.7* | 0.5 | -17.0 | -1.0 | 38.2*
C[C@@H]1CC2C3C[C@H](F)C4=CC(=O)C=C[C@]4(C)[C@@]3(F)[C@@H](O)C[C@]2(C)[C@@]1(O)C(=O)CO (stereo partly specified) | / | / | 6.5 | / | / | / | /
CCOC(=O)c1cc(-c2ccccc2)sc1NC(=O)CN1C(=O)NC(CC)(c2ccccc2)C1=O (stereo unspecified) | -2.5 | 3.9 | 46.6* | 6.7 | -18.5 | -6.8 | 30.6*
